The text below walks through data of ChEMBL document CHEMBL5715946 (Chem Biol, 2010).

The subject of assay [1] is H9c2. Nature of the assay: Effect on protein oxidation in rat H9c2 cells at 10 uM incubated for 24 hrs under serum-free medium by Western blot analysis. In kind it is functional, cell-based.
The subject of assay [2] is Cardiac muscle cell. The assay can be described thus: Potency index, ratio of trolox MEC1.5 to test compound MEC1.5 for cytoprotective activity against serum deprivation-induced neonatal Wistar rat cardiomyocyte death. In kind it is functional.
Assay [3] can be described thus: Upregulation of multidrug resistance protein gene expression in serum-deprived neonatal Wistar rat cardiomyocyte at 0.37 uM incubated for 21 hrs by microarray analysis relative to control. The format is functional, Cardiac muscle cell. Summed up:
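Primary neonatal rat cardiomyocytes, isolated by proteinase digestion with preplating to deplete nonmyocytes, cultured in serum-free medium with or without 0.37 μM compound for 21 hr. Total RNA was recovered and global expression profiled on an Affymetrix GeneChip rat genome U34A array (about 7000 known genes). Change is relative to untreated cells.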

Assay [4] deals with Macrophage migration inhibitory factor (Rattus norvegicus) (UniProt P30904). The assay can be described thus: Binding affinity to BTZO-12 sensor chip immobilized recombinant rat MIF expressed in Escherichia coli BL21 (DE3) at pH 6 by SPR analysis. Summed up:
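SPR on a BTZO-12-type sensor chip with purified recombinant rat MIF, binding compared at pH 6.0 and pH 7.3.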
(In general: In SPR one partner is held on a chip, and binding of the other changes the refractive index at the surface.)

Assay [5] deals with T1, Macrophage migration inhibitory factor (Homo sapiens) (UniProt P14174).
T1 sequence (whole entry): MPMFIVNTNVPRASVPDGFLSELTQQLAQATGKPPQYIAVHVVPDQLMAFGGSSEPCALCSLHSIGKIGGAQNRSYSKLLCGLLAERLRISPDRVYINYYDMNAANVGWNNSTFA
Nature of the assay: Binding affinity to BTZO-12 sensor chip immobilized recombinant human N-terminal His-tagged MIF expressed in Escherichia coli BL21 (DE3) by SPR analysis. An outline of the steps:
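Sensor chip carrying immobilized BTZO-12; MIF (wild type or point mutants) passed over it and specific binding monitored by surface plasmon resonance.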

Assay [6] deals with T2, Macrophage migration inhibitory factor (Homo sapiens, UniProt P14174).
T2 sequence (P14174 whole entry): T1 sequence (whole entry)
The assay can be described thus: Binding affinity to recombinant human C-terminal His-tagged MIF expressed in Escherichia coli BL21 (DE3) at 400 nM incubated for 6 hrs using labelled compound by scintillation proximity assay. Summed up: (§1)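 Scintillation proximity assay: 6His-tagged protein (hMIF, rat GST Ya or rat VILIP3) captured on copper His-tag SPA beads with [3H]-BTZO-1; emitted light counted on a microplate scintillation counter. Mean of n = 2.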

The species named for assay [7] is Rattus norvegicus. The assay can be described thus: Binding affinity to rat 6His-tagged VILIP3 expressed in Escherichia coli BL21 (DE3) at 400 nM incubated for 6 hrs using labelled compound by scintillation proximity assay. Summed up: as §1
Background: In a scintillation proximity assay essentially only radioactivity close to the scintillant gives light.

The subject of assay [8] is Antioxidant response element. Nature of the assay: Induction of ARE-mediated HO-1 mRNA expression in MIF siRNA transfected rat H9c2 cells at 3 uM measured after 24 hrs by RT-qPCR analysis. In kind it is cell-based. An outline of the steps: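 H9c2 cells transfected with MIF siRNA or control siRNA (100 nM, Oligofectamine), then treated with 3 μM compound with or without 0.8 μM rMIF for 24 hr. GST Ya and HO-1 mRNA by real-time qPCR; mean ± SD, n = 3. MIF effect on drug efficacy tested by Aspin-Welch test.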
Background: In qPCR the cycle at which signal appears reflects the starting amount.

In assay [9] the target is Macrophage migration inhibitory factor (Rattus norvegicus, UniProt P30904). Nature of the assay: Inhibition of recombinant rat MIF expressed in Escherichia coli BL21 (DE3) assessed as reduction in tautomerase activity using L-dopachrome carboxy-methyl ester as substrate by spectrophotometry. Summed up:
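Purified recombinant rat MIF tautomerase assayed with purified L-dopachrome carboxy-methyl ester as substrate in pH 6.0 buffer; rate taken over the initial 30 s. Mean ± SD, n = 4.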

The source made the active and inactive calls. No cut-off for these calls is given here. A value given as a limit tells only on which side of the number the result lay.

Sequence of Macrophage migration inhibitory factor (Rattus norvegicus, UniProt P30904) (P30904 2-115 limits assumed): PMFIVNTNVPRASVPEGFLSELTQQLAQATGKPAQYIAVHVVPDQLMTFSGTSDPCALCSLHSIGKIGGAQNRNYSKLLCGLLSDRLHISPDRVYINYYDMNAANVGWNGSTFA
Sequence of Macrophage migration inhibitory factor (Rattus norvegicus) (P30904 2-115 limits assumed): as above

A word on the Kd: it is the equilibrium constant for the complex coming apart. The term IC50 denotes the concentration that inhibits the measured activity by half. Turning to `O=c1nc(-c2ccccn2)sc2ccccc12` [BTZO-1], the outcome in assay [1], in assay [7] and in assay [8] was inactive. Besides, the Ratio in assay [2] was found to be 10000. Further, the “fold change (FC)” value in assay [3] is recorded as 2.7. Besides, the result in [4] and in [5] was Active. Also, the Kd in assay [6] was found to be 68.6 nM. Besides, in assay [9], the half-inhibitory concentration (IC50) was above 30000 nM.
